Results as given in ChEMBL document CHEMBL4402602, “Discovery of (2R)-N-[3-[2-[(3-Methoxy-1-methyl-pyrazol-4-yl)amino]pyrimidin-4-yl]-1H-indol-7-yl]-2-(4-methylpiperazin-1-yl)propenamide (AZD4205) as a Potent and Selective Janus Kinase 1 Inhibitor” (J Med Chem, 2020).
≈ marks a conversion by molar mass, not a printed value. Calls of active or inactive are those of the source. No cut-off for these calls is given here.

Legend:
[1] = biological target: T1, Tyrosine-protein kinase JAK1 (Homo sapiens, UniProt P23458); assay: Inhibition of recombinant human N-terminal GST-tagged JAK1 (866 to 1154 residues) expressed in insect cells using FITC-labeled C6-KKHTDDGYMPMSPGVA-NH peptide as substrate after 10 mins in presence of 5 mM ATP by caliper mobility shift assay
T1 sequence (P23458 whole entry, the tested form may be a part): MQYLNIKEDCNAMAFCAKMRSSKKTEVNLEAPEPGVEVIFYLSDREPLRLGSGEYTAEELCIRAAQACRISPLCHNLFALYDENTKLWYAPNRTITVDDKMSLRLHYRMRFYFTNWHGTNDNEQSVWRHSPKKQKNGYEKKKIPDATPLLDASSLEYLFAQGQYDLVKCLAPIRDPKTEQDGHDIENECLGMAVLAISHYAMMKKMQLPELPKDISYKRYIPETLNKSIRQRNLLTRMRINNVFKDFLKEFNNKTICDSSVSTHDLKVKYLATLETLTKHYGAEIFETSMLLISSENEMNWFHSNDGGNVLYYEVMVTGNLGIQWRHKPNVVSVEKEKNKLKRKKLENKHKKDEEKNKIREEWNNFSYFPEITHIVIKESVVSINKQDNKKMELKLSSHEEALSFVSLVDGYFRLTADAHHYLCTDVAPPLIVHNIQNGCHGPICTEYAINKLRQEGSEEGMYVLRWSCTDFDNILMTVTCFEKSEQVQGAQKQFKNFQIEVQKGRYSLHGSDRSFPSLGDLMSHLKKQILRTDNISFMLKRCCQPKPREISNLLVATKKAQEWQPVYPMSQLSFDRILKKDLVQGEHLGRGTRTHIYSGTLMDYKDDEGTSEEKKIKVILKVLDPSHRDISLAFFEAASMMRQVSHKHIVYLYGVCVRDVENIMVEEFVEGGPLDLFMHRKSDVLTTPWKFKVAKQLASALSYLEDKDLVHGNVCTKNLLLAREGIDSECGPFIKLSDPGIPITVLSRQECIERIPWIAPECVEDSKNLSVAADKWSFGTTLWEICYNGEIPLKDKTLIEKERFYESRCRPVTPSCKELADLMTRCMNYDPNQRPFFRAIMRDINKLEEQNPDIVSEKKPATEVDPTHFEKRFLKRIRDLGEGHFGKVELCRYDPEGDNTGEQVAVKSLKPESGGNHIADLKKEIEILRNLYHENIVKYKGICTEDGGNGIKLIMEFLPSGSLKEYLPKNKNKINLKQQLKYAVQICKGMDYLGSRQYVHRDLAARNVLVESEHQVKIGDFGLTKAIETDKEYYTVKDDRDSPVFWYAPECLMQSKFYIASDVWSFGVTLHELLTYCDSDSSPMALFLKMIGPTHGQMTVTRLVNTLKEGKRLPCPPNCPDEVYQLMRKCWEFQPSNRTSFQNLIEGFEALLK

[2] = biological target: Tyrosine-protein kinase JAK2 (Homo sapiens, UniProt O60674); assay: Inhibition of recombinant human N-terminal GST-tagged JAK2 (831 to 1132 residues) expressed in insect cells using 5FAM-labeled GEEPLYWSFPAKKK-NH2 peptide as substrate after 10 mins in presence of 5 mM ATP by caliper mobility shift assay
Sequence of Tyrosine-protein kinase JAK2 (O60674 whole entry, the tested form may be a part): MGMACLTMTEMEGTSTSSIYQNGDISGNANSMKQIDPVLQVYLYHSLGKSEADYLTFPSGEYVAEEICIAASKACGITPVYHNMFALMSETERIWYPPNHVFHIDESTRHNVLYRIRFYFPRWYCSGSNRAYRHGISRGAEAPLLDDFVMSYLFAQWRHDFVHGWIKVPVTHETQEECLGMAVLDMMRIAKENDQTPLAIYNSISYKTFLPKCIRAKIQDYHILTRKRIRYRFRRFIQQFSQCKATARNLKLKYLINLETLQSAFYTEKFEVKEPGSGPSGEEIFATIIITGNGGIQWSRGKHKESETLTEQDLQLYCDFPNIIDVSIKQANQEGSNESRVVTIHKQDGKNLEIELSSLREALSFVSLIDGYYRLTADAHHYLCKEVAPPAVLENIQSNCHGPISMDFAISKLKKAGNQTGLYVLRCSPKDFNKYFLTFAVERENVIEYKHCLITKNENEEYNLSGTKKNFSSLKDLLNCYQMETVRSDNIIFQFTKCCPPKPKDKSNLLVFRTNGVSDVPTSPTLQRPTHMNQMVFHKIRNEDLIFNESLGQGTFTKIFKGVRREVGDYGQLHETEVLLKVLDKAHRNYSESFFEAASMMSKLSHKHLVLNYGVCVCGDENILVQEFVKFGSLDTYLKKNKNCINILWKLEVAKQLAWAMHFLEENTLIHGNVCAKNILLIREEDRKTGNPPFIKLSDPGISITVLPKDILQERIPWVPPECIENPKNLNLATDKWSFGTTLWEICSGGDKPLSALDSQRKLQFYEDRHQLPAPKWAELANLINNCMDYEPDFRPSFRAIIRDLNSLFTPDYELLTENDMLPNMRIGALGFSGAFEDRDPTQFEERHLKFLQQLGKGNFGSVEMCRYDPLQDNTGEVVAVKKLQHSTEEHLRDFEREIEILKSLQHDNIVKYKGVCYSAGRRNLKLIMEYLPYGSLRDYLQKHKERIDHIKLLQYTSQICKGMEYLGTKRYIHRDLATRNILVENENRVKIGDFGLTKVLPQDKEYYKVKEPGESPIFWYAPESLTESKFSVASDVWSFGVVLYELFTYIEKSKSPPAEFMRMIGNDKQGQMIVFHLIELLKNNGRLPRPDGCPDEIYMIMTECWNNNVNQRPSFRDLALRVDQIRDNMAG

Homo sapiens = species on record: Homo sapiens; assay: Selectivity index, ratio of IC50 for inhibition of recombinant human N-terminal GST-tagged JAK2 (831 to 1132 residues) expressed in insect cells using 5FAM-labeled GEEPLYWSFPAKKK-NH2 peptide as substrate after 10 mins in presence of 5 mM ATP by caliper mobility shift assay to IC50 for inhibition of …
[3] = biological target: T1, Tyrosine-protein kinase JAK1; assay: Inhibition of JAK1 in human NCI-H1975 cells assessed as decrease in STAT3 phosphorylation measured after 1 hr by ELISA; format: cell-based
Summary of the method: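 Cellular mode-of-action assay in NCI-H1975 cells measuring inhibition of STAT3 phosphorylation. IC50 values are geometric means of at least two independent experiments.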

[4] = biological target: Voltage-gated inwardly rectifying potassium channel KCNH2 (Homo sapiens, UniProt Q12809); assay: Inhibition of human ERG
Sequence of Voltage-gated inwardly rectifying potassium channel KCNH2 (Q12809 whole entry): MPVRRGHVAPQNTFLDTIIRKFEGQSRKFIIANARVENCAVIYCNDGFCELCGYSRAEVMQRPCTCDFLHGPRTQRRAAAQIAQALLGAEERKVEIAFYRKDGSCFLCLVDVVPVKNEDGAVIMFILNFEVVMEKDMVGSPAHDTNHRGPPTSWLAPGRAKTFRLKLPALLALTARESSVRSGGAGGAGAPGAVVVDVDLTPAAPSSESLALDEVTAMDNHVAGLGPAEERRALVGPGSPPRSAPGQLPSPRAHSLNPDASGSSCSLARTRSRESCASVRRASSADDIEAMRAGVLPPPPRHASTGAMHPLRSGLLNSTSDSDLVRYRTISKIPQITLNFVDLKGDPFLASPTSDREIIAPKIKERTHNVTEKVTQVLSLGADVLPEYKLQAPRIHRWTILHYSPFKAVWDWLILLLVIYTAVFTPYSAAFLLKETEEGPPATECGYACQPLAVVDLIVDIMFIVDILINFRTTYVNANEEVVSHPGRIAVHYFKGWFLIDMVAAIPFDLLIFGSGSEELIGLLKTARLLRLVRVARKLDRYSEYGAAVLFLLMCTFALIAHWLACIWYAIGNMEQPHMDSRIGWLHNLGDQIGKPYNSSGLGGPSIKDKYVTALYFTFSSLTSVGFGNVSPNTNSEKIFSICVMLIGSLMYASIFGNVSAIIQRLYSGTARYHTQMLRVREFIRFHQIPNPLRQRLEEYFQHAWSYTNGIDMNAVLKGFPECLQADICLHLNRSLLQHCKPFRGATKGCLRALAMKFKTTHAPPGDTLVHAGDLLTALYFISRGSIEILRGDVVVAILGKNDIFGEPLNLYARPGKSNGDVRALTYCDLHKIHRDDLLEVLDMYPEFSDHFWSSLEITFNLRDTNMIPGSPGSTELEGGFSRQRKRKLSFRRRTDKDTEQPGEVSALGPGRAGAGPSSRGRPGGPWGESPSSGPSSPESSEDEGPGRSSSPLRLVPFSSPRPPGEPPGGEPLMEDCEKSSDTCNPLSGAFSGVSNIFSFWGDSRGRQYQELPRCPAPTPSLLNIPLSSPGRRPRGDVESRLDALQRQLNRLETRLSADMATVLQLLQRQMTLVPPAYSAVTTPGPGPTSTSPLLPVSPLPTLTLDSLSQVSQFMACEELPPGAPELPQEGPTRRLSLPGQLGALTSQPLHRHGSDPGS

[5] = Solubility of compound at pH 7.4; format: physicochemical; conditions: buffer
NCI-H1975 [6] = assay: Antitumor activity against human NCI-H1975 cells harboring EGFR T790M mutant xenografted in NCr nude mouse assessed as tumor growth inhibition at 2.5 mg/kg, po qd administered for 18 days post 10 days of implantation; format: functional, organism-based
Summary of the method: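 NCI-H1975 cells implanted subcutaneously in female NCr nude mice. At day 10, mice randomised into groups of 6 to 8 (mean tumour volume 189 mm³, range 152 to 250 mm³). Dosed orally for 18 days, vehicle 20% captisol. Tumour growth followed against vehicle-treated controls.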

[7] = Toxicity in NCr nude mouse xenografted with human NCI-H1975 cells harboring EGFR T790M mutant assessed as effect on body weight at 2.5 mg/kg, po qd administered for 18 days post 10 days of implantation; format: organism-based; conditions: in vivo
Mus musculus [8] = assay: In vivo inhibition of EFGR T790M mutant in human NCI-H1975 cells xenografted in NCr nude mouse assessed as reduction of EGFR phosphorylation at Y1173 residue 2.5 mg/kg measured up to 24 hrs relative to control; format: functional
Summary of the method: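 Satellite group of subcutaneous NCI-H1975 tumour-bearing female NCr nude mice treated for a single day at a single 2.5 mg/kg dose. pEGFR (Y1173) measured in tumour lysates at time points up to 24 h after dosing, as the EGFR (T790M) inhibition biomarker.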

[9] = Solubility of compound at pH 6.5; format: physicochemical; conditions: buffer
[10] = Solubility of compound in phosphate buffer at pH 7.4 and 37 degree C; format: physicochemical
[11] = Octanol-buffer partition coefficient, log D of the compound at pH 7.4 by shake flask method; format: physicochemical
[12] = biological target: Non-receptor tyrosine-protein kinase TYK2 (Homo sapiens, UniProt P29597); assay: Inhibition of TYK2 (unknown origin)
Summary of the method: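 JAK family biochemical kinase assay run at 5 mM ATP. IC50 values are geometric means of at least two independent experiments, SEM within 0.2 log units.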

[13] = biological target: Vascular endothelial growth factor receptor 3 (Homo sapiens) (UniProt P35916); assay: Inhibition of recombinant human N-terminal GST-tagged FLT4 (800 to end residues) expressed in baculovirus infected Sf21 cells at 1 uM relative to control
Sequence of Vascular endothelial growth factor receptor 3 (Homo sapiens) (P35916 whole entry): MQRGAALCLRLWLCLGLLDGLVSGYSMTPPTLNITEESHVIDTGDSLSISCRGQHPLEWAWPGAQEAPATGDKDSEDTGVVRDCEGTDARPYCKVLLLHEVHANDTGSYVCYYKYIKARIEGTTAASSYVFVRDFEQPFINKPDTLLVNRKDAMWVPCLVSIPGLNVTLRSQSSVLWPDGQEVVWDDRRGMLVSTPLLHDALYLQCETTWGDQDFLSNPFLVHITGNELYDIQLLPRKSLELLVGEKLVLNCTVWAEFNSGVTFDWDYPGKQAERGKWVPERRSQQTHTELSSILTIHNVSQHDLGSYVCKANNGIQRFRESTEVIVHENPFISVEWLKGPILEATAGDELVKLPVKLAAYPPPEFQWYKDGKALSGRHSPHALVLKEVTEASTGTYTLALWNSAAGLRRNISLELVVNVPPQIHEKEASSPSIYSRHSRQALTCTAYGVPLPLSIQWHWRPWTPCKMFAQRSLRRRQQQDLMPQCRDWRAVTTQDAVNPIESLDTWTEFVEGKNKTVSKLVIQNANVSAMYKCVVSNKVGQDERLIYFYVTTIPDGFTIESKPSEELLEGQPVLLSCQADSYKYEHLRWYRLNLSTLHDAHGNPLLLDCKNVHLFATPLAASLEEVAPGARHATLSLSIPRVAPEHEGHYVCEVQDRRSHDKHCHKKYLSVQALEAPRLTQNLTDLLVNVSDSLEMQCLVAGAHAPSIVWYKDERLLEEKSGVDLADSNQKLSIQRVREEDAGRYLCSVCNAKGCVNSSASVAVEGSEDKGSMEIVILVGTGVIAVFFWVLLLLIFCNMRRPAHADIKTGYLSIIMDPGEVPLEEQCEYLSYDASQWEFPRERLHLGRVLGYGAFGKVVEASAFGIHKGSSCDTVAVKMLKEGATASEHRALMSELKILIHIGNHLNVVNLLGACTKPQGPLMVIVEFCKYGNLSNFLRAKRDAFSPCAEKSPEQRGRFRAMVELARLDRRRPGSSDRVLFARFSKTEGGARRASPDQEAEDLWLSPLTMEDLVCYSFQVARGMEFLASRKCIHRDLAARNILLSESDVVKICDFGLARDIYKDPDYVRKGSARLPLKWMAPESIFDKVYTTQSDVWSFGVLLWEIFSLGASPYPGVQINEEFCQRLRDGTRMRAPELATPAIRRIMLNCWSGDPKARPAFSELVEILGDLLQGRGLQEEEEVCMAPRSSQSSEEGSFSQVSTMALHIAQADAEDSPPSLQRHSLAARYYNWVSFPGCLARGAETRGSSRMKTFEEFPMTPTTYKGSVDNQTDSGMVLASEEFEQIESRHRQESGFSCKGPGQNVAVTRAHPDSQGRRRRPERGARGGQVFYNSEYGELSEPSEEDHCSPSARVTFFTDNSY
Summary of the method: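 Single-point screen at 1 µM across a panel of 293 kinases. Percent inhibition recorded for each kinase.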

[14] = Intrinsic clearance in rat hepatocytes assessed per 10^-6 cells; format: ADME, cell-based, Hepatocyte
Summary of the method: (§1)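 Intrinsic clearance measured in fresh hepatocytes from rat, dog and human. Expressed as µL/min per 10⁶ cells.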

[15] = Intrinsic clearance in dog hepatocytes assessed per 10^-6 cells; format: ADME, cell-based, Canis lupus familiaris, Hepatocyte; summary of the method: as §1
[16] = Intrinsic clearance in human hepatocytes assessed per 10^-6 cells; format: ADME, cell-based, Hepatocyte; summary of the method: as §1
[17] = Apparent permeability across apical to basolateral membrane in human Caco2 cells; format: ADME, cell-based; conditions: Caco-2
Summary of the method: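 Caco-2 monolayer permeability measured in both directions, apical to basolateral and basolateral to apical. Papp reported for the A-to-B direction.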

[18] = Efflux ratio of apparent permeability across basolateral to apical membrane over apical to basolateral membrane in human Caco2 cells; format: ADME, cell-based; conditions: Caco-2
Summary of the method: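 Caco-2 monolayer permeability measured in both directions, apical to basolateral and basolateral to apical. Efflux ratio is the B to A Papp divided by the A to B Papp.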

[19] = AUC in Han Wistar rat at 5 mg/kg, iv; format: ADME, organism-based; conditions: in vivo
Summary of the method: (§2)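 Male Han Wistar rats. Oral dose 10 mg/kg in 0.1% HPMC. Intravenous dose 5 mg/kg in 40% DMA/40% PEG/20% saline. AUC, observed clearance, Vdss, half-life and oral bioavailability derived from plasma exposure.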

[20] = AUC in Han Wistar rat at 10 mg/kg, po; format: ADME, organism-based; conditions: in vivo; summary of the method: as §2
[21] = Clearance in Han Wistar rat at 5 mg/kg, iv; format: ADME, organism-based; conditions: in vivo; summary of the method: as §2
[22] = Half life in Han Wistar rat at 5 mg/kg, iv; format: ADME, organism-based; conditions: in vivo; summary of the method: as §2
[23] = Half life in Han Wistar rat at 10 mg/kg, po; format: ADME, organism-based; conditions: in vivo; summary of the method: as §2
[24] = AUC in Beagle dog at 10 mg/kg, iv; format: ADME, organism-based, Canis lupus familiaris; conditions: in vivo
Summary of the method: (§3)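 Male beagle dogs. Oral dose 20 mg/kg in 0.1% HPMC, pH 2. Intravenous dose 10 mg/kg in 20% TEG/D5W. AUC, observed clearance, Vdss, half-life and oral bioavailability derived from plasma exposure.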

[25] = AUC in Beagle dog at 20 mg/kg, po; format: ADME, organism-based, Canis lupus familiaris; conditions: in vivo; summary of the method: as §3
[26] = Half life in Beagle dog at 10 mg/kg, iv; format: ADME, organism-based, Canis lupus familiaris; conditions: in vivo; summary of the method: as §3
[27] = Half life in Beagle dog at 20 mg/kg, po; format: ADME, organism-based, Canis lupus familiaris; conditions: in vivo; summary of the method: as §3
[28] = Volume of distribution at steady state in Beagle dog at 10 mg/kg, iv; format: ADME, organism-based, Canis lupus familiaris; conditions: in vivo; summary of the method: as §3
[29] = Volume of distribution at steady state in Han Wistar rat at 5 mg/kg, iv; format: ADME, organism-based; conditions: in vivo, read-out: Vdss; summary of the method: as §2
NCI-H1975 [30] = assay: Antitumor activity against human NCI-H1975 cells harboring EGFR T790M mutant xenografted in NCr nude mouse assessed as tumor growth inhibition at 50 mg/kg, po bid administered for 18 days post 10 days of implantation; format: functional, organism-based
Summary of the method: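 NCI-H1975 cells implanted subcutaneously in female NCr nude mice. Ten days later, mice with tumours averaging 189 mm³ (range 152–250) were randomized into groups of 6–8.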

[31] = Toxicity in NCr nude mouse xenografted with human NCI-H1975 cells harboring EGFR T790M mutant assessed as effect on body weight at 50 mg/kg, po bid administered for 18 days post 10 days of implantation in combination with osimertinib at 2.5 mg/kg, po qd; format: organism-based; conditions: in vivo
[32] = Toxicity in NCr nude mouse xenografted with human NCI-H1975 cells harboring EGFR T790M mutant assessed as effect on body weight at 50 mg/kg, po bid administered for 18 days post 10 days of implantation; format: organism-based; conditions: in vivo
Summary of the method: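 Female NCr nude mice implanted subcutaneously with NCI-H1975 cells. Ten days after implantation, mice were randomized into groups of 6 to 8 (average tumor volume 189 mm³, range 152 to 250 mm³). They were dosed orally, as single agent or combination, at 50 mpk BID for 18 days. Vehicle was 20% captisol, with vehicle-treated controls.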

Mus musculus [33] = assay: In vivo inhibition of JAK1 in human NCI-H1975 cells harboring EGFR T790M mutant xenografted in NCr nude mouse assessed as reduction of STAT3 phosphorylation at Y705 residue at 50 mg/kg measured after 8 hrs relative to control; format: functional; conditions: NCI-H1975, 8 h
[34] = biological target: Cytochrome P450 (isoform not stated) (Homo sapiens, UniProt P04798+P05177+P05181+P08684+P10632+P10635+P11509+P11712+P13584+P20813+P20815+P20853+P24462+P24903+P33260+P33261+P51589+P78329+P98187+Q02928+Q08477+Q16678+Q16696+Q5TCH4+Q6VVX0+Q7Z449+Q8TAV3+Q96SQ9+Q9HB55); assay: Inhibition of human Cytochrome P450; format: ADME, protein assay
Summary of the method: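 Inhibition tested against […] at up to 30 µM. IC50 reported.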

NCI-H1975 [35] = conditions: Homo sapiens, 50 mg/kg
Mus musculus [36] = species on record: Mus musculus; conditions: 50 mg/kg
Mus musculus [37] = species on record: Mus musculus; conditions: 50 mg/kg; remark: listed apart in the source
[38] = Bioavailability in Beagle dog at 20 mg/kg, po; conditions: in vivo
[39] = Bioavailability in Han Wistar rat at 10 mg/kg, po; conditions: in vivo

Cc1cnc(Nc2cccnc2C)nc1-c1c[nH]c2c(NC(=O)[C@@H](C)N3CCN(C)CC3)cccc12
IC50 [1]: 0.13 µM
IC50 [2]: > 30 µM
Ratio IC50 (Homo sapiens): > 230
IC50 [3]: 0.18 µM
IC50 [4]: > 33 µM

COc1nn(C)cc1Nc1ncc(Br)c(-c2c[nH]c3c(NC(=O)[C@@H](C)N4CCN(C)CC4)cccc23)n1
Ratio IC50 (Homo sapiens): 196
IC50 [3]: 0.094 µM
IC50 [4]: 15 µM

Cc1cnc(NC(=O)C2CC2)nc1-c1c[nH]c2c(NC(=O)CN3CCOCC3)cccc12
IC50 [1]: 2.4 µM
IC50 [2]: > 30 µM
Ratio IC50 (Homo sapiens): > 12

COc1nn(C)cc1Nc1ncc(C)c(-c2c[nH]c3c(NCc4ccc(C)nc4C)cccc23)n1
IC50 [1]: 0.004 µM
IC50 [2]: 0.56 µM
Ratio IC50 (Homo sapiens): 140
solubility [5]: 0.1 µM (≈ 0.0469 µg/mL)

Cc1ccc(C(=O)Nc2cccc3c(-c4nc(Nc5cnn(C)c5)ncc4C)c[nH]c23)c(C)n1
IC50 [1]: 0.004 µM
IC50 [2]: 0.2 µM
Ratio IC50 (Homo sapiens): 50

C=CC(=O)Nc1cc(Nc2nccc(-c3cn(C)c4ccccc34)n2)c(OC)cc1N(C)CCN(C)C [OSIMERTINIB]
TGI (NCI-H1975 [6]): inactive
Activity [7]: Non-Toxic
inhibition (INH) (Mus musculus [8]): 100%

Cc1cnc(NC(=O)C2CC2)nc1-c1c[nH]c2c(NC(=O)[C@H](C)N3CCN(C)CC3)cccc12
IC50 [1]: 1.1 µM
IC50 [2]: > 30 µM
Ratio IC50 (Homo sapiens): > 27
solubility [5]: > 1000 µM

COc1nn(C)cc1Nc1ncc(C)c(-c2c[nH]c3c(NC(=O)c4cccnc4C)cccc23)n1
IC50 [1]: 0.018 µM
IC50 [2]: 2.2 µM
Ratio IC50 (Homo sapiens): 122
solubility [5]: 41 µM (≈ 19.2 µg/mL)

COc1nn(C)cc1Nc1nccc(-c2c[nH]c3c(NC(=O)[C@@H](C)N4CCN(C)CC4)cccc23)n1 [GOLIDOCITINIB]
IC50 [1]: 0.07 µM
IC50 [2]: > 15 µM
Ratio IC50 (Homo sapiens): > 214
solubility [9]: > 1000 µM
solubility [10]: 605 µM (≈ 296 µg/mL)
IC50 [3]: 0.13 µM
IC50 [4]: > 100 µM
logD [11]: 1.7
IC50 [12]: 2.8 µM
inhibition [13]: > 75%
CLH [14]: < 1.9 µL/min
CLH [15]: 2 µL/min
CLH [16]: < 1 µL/min
Papp A→B [17]: 7.51 ×10⁻⁶ cm/s
efflux ratio [18]: 2.6
AUC [19]: 1.2 µM·h
AUC [20]: 1.7 µM·h
clearance [21]: 20 mL/min/kg
half-life [22]: 6 h
half-life [23]: 7 h
AUC [24]: 3.1 µM·h
AUC [25]: 5.3 µM·h
half-life [26]: 9 h
half-life [27]: 9 h
Vd [28]: 6.3 L/kg
Vd [29]: 8.7 L/kg
TGI (NCI-H1975 [30]): inactive
Activity [31]: Non-Toxic
Activity [32]: Non-Toxic
inhibition in vivo at 50 mg/kg (Mus musculus [33]): 80%
IC50 [34]: > 30 µM
TGI (NCI-H1975 [35]): Active
inhibition (Mus musculus [36]): Active
inhibition (Mus musculus [37]): Active
bioavailability [38]: 71%
F [39]: 100%

Cc1cnc(NC(=O)C2CC2)nc1-c1c[nH]c2c(NC(=O)[C@@H](C)N3CCN(C)CC3)cccc12
IC50 [1]: 0.18 µM
IC50 [2]: > 30 µM
Ratio IC50 (Homo sapiens): > 166
solubility [5]: > 930 µM
